ChEMBL document CHEMBL3286351, “Antibacterial evaluation of structurally amphipathic, membrane active small cationic peptidomimetics: synthesized by incorporating 3-amino benzoic acid as peptidomimetic element” (Eur J Med Chem, 2014)
≈ marks a conversion by molar mass, not a printed value. Calls of active or inactive are those of the source. The calls are words filed in the database; no cut-off is given here. Where a SMILES comes first, the peptide text is derived from it. [ ]: non-standard residue; d: D form. 3Abz = Nc1cccc(C(=O)O)c1; Orn = NCCC[CH](N)C(=O)O

Assays:
[1] = tested on: Staphylococcus epidermidis; assay: Antibacterial activity against methicillin-resistant Staphylococcus epidermidis ATCC 51625 assessed as growth inhibition after 18 hrs by CLSI microdilution broth assay; format: functional; conditions: ATCC 51625, 18 h
Method in brief: (§1)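 Modified CLSI broth microdilution in Mueller-Hinton broth. Wells held 90 µL of about 2 × 10^5 CFU/mL inoculum plus 10 µL of serially diluted peptidomimetic, range 0.7-100 µg/mL. Plates were incubated overnight with agitation at 37 °C and absorbance read at 600 nm after 18 h. Controls: inoculum without compound, and uninoculated broth. Run in triplicate.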

[2] = Induction of hemolysis in human RBC assessed as hemoglobin release after 1 hr by microtiter plate reader analysis; format: cell-based, Erythrocyte; conditions: for HC10: erythrocyte, 1 h; for HC50 at 1 h: red blood cells
Method in brief: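 Freshly isolated human RBCs washed three times in PBS (35 mM phosphate, 150 mM NaCl, pH 7.2) and used as a 4% (v/v) suspension. Mixed 1:1 with twofold serial dilutions of compound, incubated 1 h at 37 °C without agitation, then centrifuged. Supernatant A540 read. PBS defined 0% and 1% Triton X-100 defined 100% lysis; HC50 and HC10 derived.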

[3] = Selectivity ratio of HC50 for hemolysis in human RBC to MIC for Staphylococcus aureus
[4] = tested on: HaCaT; assay: Cytotoxicity against human HaCaT cells assessed as decrease in cell viability after 24 hrs by MTT assay; format: cell-based
Method in brief: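 HaCaT keratinocytes grown as a monolayer in DMEM with 10% FBS and penicillin/streptomycin, 37 °C, 5% CO2. Seeded 24 h, then exposed to compound for 24 h. MTT (5 mg/mL stock in PBS) added for 4 h; formazan dissolved in isopropanol and read at 570 nm. Growth inhibition calculated relative to medium-only controls. Two independent experiments in triplicate.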

[5] = tested on: HaCaT; assay: Cytotoxicity against human HaCaT cells at 100 to 500 ug/ml after 24 hrs by LDH release assay; format: cell-based
Method in brief: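 HaCaT cells (DMEM with 10% FBS, 37 °C, 5% CO2) seeded for 24 h, then treated with varying concentrations for 24 h. LDH measured at 490 nm in both supernatant and trypsinized cell lysate with a non-radioactive kit. % release = supernatant/(supernatant + lysate) × 100. Two independent experiments in triplicate.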

[6] = tested on: Staphylococcus aureus; assay: Bactericidal activity against Staphylococcus aureus MTCC 3160 assessed as number of bacteria at 4 times MIC measured within 30 mins by time kill assay (reference value: 10^6 CFU/ml); format: functional
Method in brief: (§2)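 Time-kill assay. […] Aliquots taken at fixed intervals were serially diluted and plated on Mueller-Hinton agar. CFU were counted after 24 h at 37 °C. Two independent experiments, each in triplicate.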

[7] = tested on: Escherichia coli; assay: Bactericidal activity against Escherichia coli MTCC 723 assessed as number of bacteria at 4 times MIC measured within 30 mins by time kill assay (reference value: 10^6 CFU/ml); format: functional; method in brief: as §2
[8] = tested on: Lipid bilayer; assay: Membrane permeabilization in bacterial membrane model consisting large unilamellar vesicle of dipalmitoylphosphatidylcholine:dipalmitoylphosphatidylglycerol at ratio of 7:3 assessed as calcein release after 5 mins by fluorescence assay; format: cell membranes
Method in brief: (§3)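 LUVs of DPPC:DPPG 7:3 (w/w) loaded with 70 mM calcein (150 mM NaCl, 0.1 mM EDTA, pH 7.4). Made by freeze-thaw and extrusion through 100 nm filters; free dye removed on Sephadex G-50; diameter 110-130 nm. Diluted to 40 µM lipid and exposed to 5-15 µg/mL compound. Fluorescence read at ex 490/em 520 nm each minute for 20 min, then every 10 min. Triton X-100 defined 100% release.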

[9] = tested on: Lipid bilayer; assay: Membrane permeabilization in bacterial membrane model consisting large unilamellar vesicle of dipalmitoylphosphatidylcholine:dipalmitoylphosphatidylglycerol at ratio of 7:3 assessed as calcein release at 5 ug/ml after 90 mins by fluorescence assay; format: cell membranes; method in brief: as §3
[10] = tested on: Lipid bilayer; assay: Membrane permeabilization in bacterial membrane model consisting large unilamellar vesicle of dipalmitoylphosphatidylcholine:dipalmitoylphosphatidylglycerol at ratio of 7:3 assessed as calcein release at 15 ug/ml after 90 mins by fluorescence assay; format: cell membranes; method in brief: as §3
[11] = Membrane permeabilization in mammalian membrane model consisting large unilamellar vesicle of dipalmitoylphosphatidylcholine:cholesterol at ratio of 10:1 assessed as calcein release at 15 ug/ml after 5 mins by fluorescence assay; format: cell membranes
Method in brief: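 LUVs of DPPC/cholesterol 10:1 (w/w) loaded with calcein, extruded through 100 nm filters, and cleared of free dye on Sephadex G-50. Diluted to 40 µM lipid in calcein-free buffer (150 mM NaCl, 0.1 mM EDTA). Calcein release read at ex 490/em 520 nm, normalized to Triton X-100 lysis.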

[12] = tested on: Escherichia coli; assay: Induction of membrane damage in Escherichia coli at 4 times MIC after 2 hrs by DAPI/propidium iodide staining based fluorescence microscopy; format: functional, organism-based
Method in brief: (§4)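 Stained with PI (5 µg/mL) for 15 min in the dark at 0 °C, washed, then DAPI (10 µg/mL) for 15 min in the dark at 0 °C. Untreated cells processed identically as controls. Imaged by fluorescence microscopy with a 60× oil objective.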

[13] = tested on: Staphylococcus aureus; assay: Induction of membrane damage in Staphylococcus aureus at 4 times MIC after 2 hrs by DAPI/propidium iodide staining based fluorescence microscopy; format: functional, organism-based; method in brief: as §4
[14] = tested on: Staphylococcus aureus; assay: Antibacterial activity against Staphylococcus aureus MTCC 3160 assessed as growth inhibition treated for 16 days by two-fold dilution assay; format: functional, organism-based
[15] = tested on: Staphylococcus aureus; assay: Antibacterial activity against methicillin-resistant Staphylococcus aureus ATCC BAA-1720 assessed as growth inhibition treated for 16 days by two-fold dilution assay; format: functional, organism-based
Method in brief: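 Serial-passage resistance study. Start from the initial MIC by broth microdilution, then expose cells to doubling dilutions in triplicate wells. After each 18 h incubation, pool the wells with the highest concentration still showing visible growth and re-inoculate at about 2 × 10^6 CFU/mL.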

[16] = tested on: Plasma; assay: (§5) Stability in human plasma assessed as compound degradation after 24 hrs by RP-HPLC analysis; format: ADME, cell-free; conditions: 24 h
Method in brief: (§6)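 Compound (1 mg/mL stock in water; 50 µL) added to 1 mL fresh heparinized human plasma and held at 37 °C. Samples taken at 30 min, 1, 2, 6, 12 and 24 h. Proteins precipitated with 95% ethanol, cooled at 4 °C for 15 min and centrifuged at 18,000 g. Supernatant analyzed by RP-HPLC with UV detection at 280 nm.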

[17] = (§7) Proteolytic stability assessed as trypsin (unknown origin)-mediated compound degradation by measuring compound remaining after 4 days by RP-HPLC analysis; format: ADME; conditions: human, 96 h
Method in brief: (§8)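 Compound at 1 mg/mL in 0.1 M NH4HCO3 (pH 8.2) combined with trypsin or α-chymotrypsin solution (1 mg enzyme per 50 mL of the same buffer) at 37 °C. Aliquots taken over time and quenched with 10% formic acid. Remaining compound quantified by C18 RP-HPLC. An enzyme-free control was run for each test.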

[18] = Proteolytic stability assessed as alpha chymotrypsin (unknown origin)-mediated compound degradation after 24 hrs by RP-HPLC analysis; format: ADME; conditions: human; method in brief: as §8
[19] = tested on: alpha chymotrypsin; assay: Proteolytic stability assessed as alpha chymotrypsin (unknown origin)-mediated compound degradation by measuring compound remaining after 4 days by RP-HPLC analysis; format: ADME; conditions: human, read-out: Stability; method in brief: as §8
[20] = Retention time of the compound by HPLC analysis; format: physicochemical
Method in brief: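 Analytical RP-HPLC on a C18 column (5 µm, 4.6 × 250 mm) at room temperature. Run a linear gradient of 0.5-60% acetonitrile containing 0.05% TFA against water containing 0.05% TFA at 0.5 mL/min.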

[21] = tested on: Escherichia coli; assay: Antibacterial activity against Escherichia coli MTCC 723 assessed as growth inhibition after 18 hrs by CLSI microdilution broth assay; format: functional; conditions: MTCC 723, 18 h
[22] = tested on: Pseudomonas aeruginosa; assay: Antibacterial activity against Pseudomonas aeruginosa MTCC 2295 assessed as growth inhibition after 18 hrs by CLSI microdilution broth assay; format: functional; conditions: MTCC 2295, 18 h
[23] = tested on: Staphylococcus aureus; assay: Antibacterial activity against Staphylococcus aureus MTCC 3160 assessed as growth inhibition after 18 hrs by CLSI microdilution broth assay; format: functional; conditions: MTCC 3160, 18 h
[24] = tested on: Bacillus subtilis; assay: Antibacterial activity against Bacillus subtilis MTCC 2763 assessed as growth inhibition after 18 hrs by CLSI microdilution broth assay; format: functional; conditions: MTCC 2763, 18 h
[25] = tested on: Staphylococcus aureus; assay: Antibacterial activity against methicillin-resistant Staphylococcus aureus ATCC BAA-1720 assessed as growth inhibition after 18 hrs by CLSI microdilution broth assay; format: functional; conditions: ATCC BAA-1720, 18 h; method in brief: as §1
[26] = as §5; format: ADME, cell-free; conditions: read-out: Drug degradation; method in brief: as §6
[27] = Stability in human plasma assessed as compound degradation after 30 mins by RP-HPLC analysis; format: ADME, cell-free; conditions: read-out: Drug degradation; method in brief: as §6
[28] = tested on: Plasma; assay: Stability in human plasma assessed as compound degradation after 12 hrs by RP-HPLC analysis; format: ADME, cell-free; method in brief: as §6
[29] = tested on: trypsin; assay: as §7; format: ADME; conditions: human, trypsin; read-out: Stability; method in brief: as §8
[30] = tested on: Lipid bilayer; assay: Membrane permeabilization in bacterial membrane model consisting large unilamellar vesicle of dipalmitoylphosphatidylcholine:dipalmitoylphosphatidylglycerol at ratio of 7:3 assessed as calcein release at 15 ug/ml after 20 mins by fluorescence assay; format: cell membranes; method in brief: as §3
[31] = tested on: Lipid bilayer; assay: Membrane permeabilization in bacterial membrane model consisting large unilamellar vesicle of dipalmitoylphosphatidylcholine:dipalmitoylphosphatidylglycerol at ratio of 7:3 assessed as calcein release at 5 ug/ml after 50 mins by fluorescence assay; format: cell membranes; method in brief: as §3
[32] = tested on: Plasma; assay: Stability in human plasma assessed as compound degradation after 1 hr by RP-HPLC analysis; format: ADME, cell-free; method in brief: as §6
[33] = Stability in human plasma assessed as compound degradation after 2 hrs by RP-HPLC analysis; format: ADME, cell-free; conditions: read-out: Drug degradation; method in brief: as §6
[34] = Proteolytic stability assessed as trypsin (unknown origin)-mediated compound degradation after 36 hrs by RP-HPLC analysis; format: ADME; conditions: human; method in brief: as §8

| SMILES | MIC [1] [µg/mL] | HC10 [2] [µg/mL] | HC50 at 1 h [2] [µg/mL] | Selectivity ratio [3] | Activity [4] | Activity [5] | CFU/ml [6] | CFU/ml [7] | Activity [8] | Activity [11] | Activity [12] | Activity [13] | inhibition [14] | remaining at 96 h [19] [%] | Retention_time [20] [min] | MIC [21] [µg/mL] | MIC [22] [µg/mL] | MIC [23] [µg/mL] | MIC [24] [µg/mL] | MIC [25] [µg/mL] | other results |
| --- | --- | --- | --- | --- | --- | --- | --- | --- | --- | --- | --- | --- | --- | --- | --- | --- | --- | --- | --- | --- | --- |
| NCCCC(NC(=O)C(Cc1c[nH]c2ccccc12)NC(=O)c1cccc(NC(=O)C(Cc2c[nH]c3ccccc23)NC(=O)C(CCCN)NC(=O)C(N)Cc2c[nH]c3ccccc23)c1)C(N)=O (configuration not stated) (H-W[Orn]W[3Abz]W[Orn]-NH2; configuration not given here) | 6.25 (≈ 6.77 µM) | 100 | 390 | 62.4 | Dose-dependent effect | Toxic | 1000 | 1000 | Dose-dependent effect | inactive | Active | Active | Active | 70 | 25.378 | 20 (≈ 21.7 µM) | 15.5 (≈ 16.8 µM) | 6.25 (≈ 6.77 µM) | 25 (≈ 27.1 µM) | 5 (≈ 5.42 µM) | Activity [9]: 23%; Activity [10]: 48%; inhibition [15]: Active; Stability [16]: Stable; Stability [17]: Stable; Stability [18]: Stable |
| N=C(N)NCCCC(NC(=O)C(Cc1c[nH]c2ccccc12)NC(=O)C(Cc1c[nH]c2ccccc12)NC(=O)C(CCCNC(=N)N)NC(=O)C(N)Cc1c[nH]c2ccccc12)C(N)=O (configuration not stated) (H-WRWWR-NH2; configuration not given here) | 20 (≈ 22.5 µM) | 60 | 200 | 13.3 | Dose-dependent effect | Toxic | – | – | – | – | – | – | – | 44 | 30.604 | 40 (≈ 45 µM) | 70 (≈ 78.8 µM) | 15 (≈ 16.9 µM) | 50 (≈ 56.3 µM) | 17.5 (≈ 19.7 µM) | metabolised at 24 h [26]: 18%; metabolised at 0.5 h [27]: 5.31%; Stability [28]: Stable; remaining at 96 h [29]: 21% |
| N=C(N)NCCCC(NC(=O)C(Cc1c[nH]c2ccccc12)NC(=O)c1cccc(NC(=O)C(Cc2c[nH]c3ccccc23)NC(=O)C(CCCNC(=N)N)NC(=O)C(N)Cc2c[nH]c3ccccc23)c1)C(N)=O (configuration not stated) (H-WRW[3Abz]WR-NH2; configuration not given here) | 5 (≈ 4.96 µM) | 80 | 310 | 62 | Dose-dependent effect | Toxic | 1000 | 1000 | Dose-dependent effect | inactive | Active | Active | Active | 70 | 27.34 | 7.5 (≈ 7.45 µM) | 12.5 (≈ 12.4 µM) | 5 (≈ 4.96 µM) | 20 (≈ 19.9 µM) | 5.5 (≈ 5.46 µM) | Activity [30]: 47%; Activity [31]: 19%; inhibition [15]: Active; Stability [32]: Stable; metabolised at 2 h [33]: 6.58%; Stability [16]: Stable; Stability [34]: Stable; remaining at 96 h [29]: 65%; Stability [18]: Stable |
